Test results reported in ChEMBL document CHEMBL1142556, “cis-parthenolid-9-one from Anvillea garcinii” (2000).
≈ marks a conversion by molar mass, not a printed value.

Legend:
[1] = Cytotoxicity against human lung cancer cells; type: functional, Cancer cell lines; conditions: for EC50: Homo sapiens, Cancer cell lines, read-out: ED50 (the source's name)
Procedure, shortened: (§1)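 Tested in vitro by the National Cancer Institute screen. Values are averages over each cell-line subpanel. Potency is reported two ways: C50, the half-maximal effective dose in μmol/L, and ED50, the dose that inhibits net cell growth to 50% of control growth in μg/mL.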

[2] = Cytotoxicity against human central nervous system cancer cells; type: functional, Cancer cell lines; conditions: for EC50: Homo sapiens, Cancer cell lines, read-out: ED50 (the source's name); procedure, shortened: as §1
[3] = Cytotoxicity against human renal cancer cells; type: functional, Cancer cell lines; conditions: for EC50: Homo sapiens, Cancer cell lines, read-out: ED50 (the source's name); procedure, shortened: as §1
[4] = Cytotoxicity against human breast cancer cells; type: functional, Cancer cell lines; conditions: for EC50: Homo sapiens, Cancer cell lines, read-out: ED50 (the source's name); procedure, shortened: as §1
[5] = Cytotoxicity against human colon cancer cells; type: functional, Cancer cell lines; conditions: for EC50: Homo sapiens, Cancer cell lines, read-out: ED50 (the source's name); procedure, shortened: as §1
[6] = Cytotoxicity against human leukemia cells; type: functional, Leukemia cell; conditions: for EC50: Homo sapiens, Leukemia cell, read-out: ED50 (the source's name); procedure, shortened: as §1
[7] = Cytotoxicity against human prostate cancer cells; type: functional, Cancer cell lines; conditions: for EC50: Homo sapiens, Cancer cell lines, read-out: ED50 (the source's name); procedure, shortened: as §1
[8] = Cytotoxicity against human ovarian cancer cells; type: functional, Cancer cell lines; conditions: for EC50: Homo sapiens, Cancer cell lines, read-out: ED50 (the source's name); procedure, shortened: as §1
[9] = Cytotoxicity against human melanoma cells; type: functional, Melanoma cell; conditions: for EC50: Homo sapiens, Melanoma cell, read-out: ED50 (the source's name); procedure, shortened: as §1

SMILES | C50 [1] | EC50 [1] | C50 [2] | EC50 [2] | C50 [3] | EC50 [3] | C50 [4] | EC50 [4] | C50 [5] | EC50 [5] | C50 [6] | EC50 [6] | C50 [7] | EC50 [7] | C50 [8] | EC50 [8] | C50 [9] | EC50 [9]
C=C1C(=O)O[C@H]2[C@H]1CC(=O)/C(C)=C/CC[C@@]1(C)O[C@@H]21 | 1.8 µmol/L | 0.47 µg/mL (≈ 1.79 µM) | 2.9 µmol/L | 0.76 µg/mL (≈ 2.9 µM) | 0.41 µmol/L | 0.11 µg/mL (≈ 0.419 µM) | 0.6 µmol/L | 0.16 µg/mL (≈ 0.61 µM) | 0.32 µmol/L | 0.08 µg/mL (≈ 0.305 µM) | 0.08 µmol/L | 0.02 µg/mL (≈ 0.0762 µM) | 2.2 µmol/L | 0.57 µg/mL (≈ 2.17 µM) | 1.4 µmol/L | 0.37 µg/mL (≈ 1.41 µM) | 0.57 µmol/L | 0.15 µg/mL (≈ 0.572 µM)
C=C1C(=O)O[C@H]2[C@H]1CC(=O)/C(C)=C\CC[C@@]1(C)O[C@@H]21 | 13.4 µmol/L | 3.51 µg/mL (≈ 13.4 µM) | 17.1 µmol/L | 4.47 µg/mL (≈ 17 µM) | 8.05 µmol/L | 2.11 µg/mL (≈ 8.04 µM) | 9.81 µmol/L | 2.57 µg/mL (≈ 9.8 µM) | 7.3 µmol/L | 1.91 µg/mL (≈ 7.28 µM) | 1.94 µmol/L | 0.51 µg/mL (≈ 1.94 µM) | 14.4 µmol/L | 3.77 µg/mL (≈ 14.4 µM) | 11.9 µmol/L | 3.13 µg/mL (≈ 11.9 µM) | 10.6 µmol/L | 2.77 µg/mL (≈ 10.6 µM)
